Screens as filed in PubChem.
MrgX1 ag = human MrgX1 receptor agonism, primary screen; B-score at 10 µM; MrgX1-HEK293 cells, Fluo-4 calcium fluorescence, agonist mode; active compounds read high; Q96LB2; actives 0.44% (n = 310,000);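 active = calcium response B-score plate-corrected fluorescence ratio at least 3 library SD, with starting fluorescence B-score inside 5 SD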
Target sequence (Q96LB2 whole entry, looked up): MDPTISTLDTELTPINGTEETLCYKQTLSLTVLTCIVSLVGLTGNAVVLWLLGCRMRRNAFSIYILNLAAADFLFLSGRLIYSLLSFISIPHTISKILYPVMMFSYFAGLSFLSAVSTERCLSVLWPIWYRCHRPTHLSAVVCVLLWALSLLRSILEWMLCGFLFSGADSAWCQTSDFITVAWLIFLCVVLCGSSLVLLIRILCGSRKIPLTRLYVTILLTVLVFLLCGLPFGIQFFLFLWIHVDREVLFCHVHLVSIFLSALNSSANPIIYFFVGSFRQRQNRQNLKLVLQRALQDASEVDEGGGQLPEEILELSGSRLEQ
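Material: HEK293 cells stably expressing human MrgX1 receptor | Quantity: 15,000 cells per well | Times: Cells plated overnight, dye loaded 0.5 h 37 °C, 0.5 h room temperature | Measured by: Kinetic Fluo-4 NW fluorescence of intracellular calcium | Control set: Positive and negative controls per plate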
MrgX1 antag = blocks BAM8-22 activation of human MrgX1 receptor; Q96LB2; MRGX1-HEK293 calcium flux, Fluo-4, BAM8-22 antagonism; active compounds read low; B-score at 10 µM; actives 1.3% (n = 310,000); AID 588676;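 active = calcium-response B-score plate-corrected more than 3 library SD below zero, starting fluorescence within 5 deviations, no agonist response on first addition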;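 also: peak minus trough fluorescence over baseline after final BAM8-22 challenge near maximal dose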
MrgX1 allo act = allosterically activates human MrgX1 receptor signaling; actives 0.63% (n = 310,000); AID 588675; B-score at 10 µM; Q96LB2; MrgX1-HEK293, Fluo-4 calcium flux, FDSS; active compounds read high;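 active = plate-corrected calcium response at least 3 library SD above typical, normal starting fluorescence, not activating the receptor alone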;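 also: compound read alongside a low EC10 to EC30 dose of BAM8-22 agonist; peak minus trough fluorescence over baseline measured at the second addition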
RGS4 block = inhibitors of human RGS4 | actives 0.45% (n = 310,000) | AID 463165 | B-score at 10 µM | HEK293 M3R/RGS4 inducible, Fluo-4 calcium flux; active compounds read high; triggered by carbachol at its EC20 | P49798;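 active = B-score, a plate-corrected calcium signal, over three deviations above library mean, with baseline fluorescence within five deviations of library mean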;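 also: RGS4 expression induced by doxycycline in cells with stable M3 receptor; B-score is computed from the integrated fluorescence ratio over baseline after carbachol; higher B-score means a larger calcium signal and so more RGS4 inhibition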
Target sequence (P49798 whole entry, looked up): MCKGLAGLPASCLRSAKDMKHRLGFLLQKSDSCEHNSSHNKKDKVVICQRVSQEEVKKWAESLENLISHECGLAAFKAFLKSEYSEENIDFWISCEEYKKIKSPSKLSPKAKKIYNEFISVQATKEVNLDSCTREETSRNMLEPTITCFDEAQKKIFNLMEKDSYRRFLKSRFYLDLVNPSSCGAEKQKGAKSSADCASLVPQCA
KCC2 mod = KCC2 (human) Cl- transport modulation; KCC2 cells, thallium flux FluoZin-2 fluorescence; actives 2.2% (n = 190,000); B-score of Tl+ flux slope (higher = more flux/activation; lower = inhibition) at 10 µM;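 active = thallium flux slope and its plate-corrected score both differing from the plate sample mean at a set confidence after two filtering rounds, in either direction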;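 also: slope of fluorescence scaled to starting intensity during 10 to 20 s after thallium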
RGS4 act = potentiators or activators of RGS4. actives 0.92% (n = 310,000). B-score at 10 µM. HEK293 M3R/inducible RGS4, carbachol calcium flux Fluo4; active compounds read low;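 active = B-score of the integrated calcium signal more than 4 SD below the library mean, with starting fluorescence not abnormally high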;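 also: negative B-score means reduced calcium response which marks RGS4 activation or potentiation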
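Material: Inducible-RGS4 HEK293 cells carrying M3 receptor; also added: carbachol at ECmax as muscarinic agonist stimulus; incubation: compound preincubation 20 min at room temperature before agonist; signal: Fluo4-AM (2 µM) calcium-flux fluorescence, kinetic read; measure: integrated calcium ratio converted to B score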
Active calls of the source: *; i = inactive; nt = not tested or not shown. An excerpt weighted towards active compounds, which were near 4.7% of everything screened.

SMILES	MrgX1 ag	MrgX1 antag	MrgX1 allo act	RGS4 block	KCC2 mod	RGS4 act
CCOC(=O)c1ccccc1OCc1cc(/C=N/NC(=O)c2cccnc2)ccc1OC	i	i	i	i	-1.29	-7.91*
O=C(/C=C/c1ccc([N+](=O)[O-])cc1)/C=C/c1ccco1	i	i	i	15.7*	nt	i
CCCn1c(=O)c(C(=O)NNC(=O)c2ccc(Cl)cc2Cl)c(O)c2ccccc21	38.5*	i	i	i	nt	i
COc1ccc(-c2c[n+]3c(n2-c2ccccc2)CCCCC3)cc1	i	i	i	i	-0.391	-8.3*
CC1CCN(c2nc(Cl)nc(Nc3ccc([N+](=O)[O-])cc3)n2)CC1	i	i	i	i	-0.302	i
COC(C(=O)Nc1ccnn1C1CCN(Cc2cnn(C(C)C)c2)CC1)c1ccccc1 (centres undefined)	i	i	i	i	nt	i
Cc1cc[n+](CC[n+]2ccc(C)cc2)cc1	i	i	i	i	nt	i
Cc1cc(C)n(CC(=O)Nc2ccc(N3CCOCC3)c(Cl)c2)c(=O)c1C#N	i	i	i	i	nt	i
COc1ccc(/C=N/Nc2ncnc3sc(C)c(C)c23)cc1	i	i	12*	i	-1.37	i
Cc1cccc(-n2c(C)cc(/C=N/n3cnnc3)c2C)c1	i	i	i	i	1.49	-7.32*
Cc1cc(C)nc(/N=C(\N)Nc2ccc(F)c([N+](=O)[O-])c2)n1	37.8*	i	i	i	-0.00642	i
COc1ccc(OC)c(Nc2nc(N(C)c3ccccc3)nc(N)c2[N+](=O)[O-])c1	i	i	i	i	nt	-8.1*
Cc1nc(C(=O)Nc2cc(Cl)ccc2Cl)nn1-c1cc(OC(C)C)c(Cl)cc1Cl	i	-5.14*	i	i	-0.402	i
CC(C)n1cc(NC(=O)c2cc(-c3ccccc3)on2)cn1	i	i	i	i	33.1*	i
CN(C)c1ccc(/C=N/OC(=O)Nc2ccccc2)cc1	i	i	i	i	nt	i
CN1CCCN(C(=O)c2cc(-c3cccc4ccccc34)nc3ccccc23)CC1	34.6*	i	i	i	-0.563	i
c1cc2c3c(cccc3c1)C(N1CCCCCC1)=N2	i	i	i	i	-0.015	-7.38*
COc1ccc(C)cc1Nc1n[n+](-c2ccccc2)c(-c2cc([N+](=O)[O-])cc(OC)c2O)s1	i	-5.97*	i	i	nt	i
CC1=NN(C(=O)c2ccc(Cl)cc2)C(O)(c2ccccc2)C1 (centres undefined)	i	i	i	i	nt	i
CCS(=O)(=O)c1nc(S(=O)(=O)c2ccc(C)cc2)c(N2CCN(C)CC2)s1	i	i	i	i	nt	i
CCC(C)(C)c1ccc(OCCCC[n+]2cccc(C)c2C)c(C(C)(C)CC)c1	i	-5.34*	i	i	nt	i
COc1ccccc1NC1=C(Cl)C(=O)N(C2CCCCC2)C1=O	i	i	7.6*	i	nt	i
Cc1cc(C(=O)N/N=C/C=C/c2ccc([N+](=O)[O-])cc2)n[nH]1	i	i	i	i	-1.76	i
Cc1c(NC(=O)c2cc(-c3ccccc3O)on2)c(=O)n(-c2ccccc2)n1C	i	i	i	i	0.456	i
CS(=O)(=O)c1ccc(C(=O)Nc2ccc(S(=O)(=O)N3CCCCC3)cc2)cc1	i	i	i	i	nt	i
SMILES	MrgX1 ag	MrgX1 antag	MrgX1 allo act	RGS4 block	KCC2 mod	RGS4 act
Cc1ccc(Nc2nc(N)nc(CN3CCN(C)CC3)n2)cc1	i	i	i	i	0.574	-7.15*
N#Cc1c(C(F)(F)F)cc(-c2ccco2)nc1SCc1ccncc1	i	-5.1*	i	i	-1.29	i
CN(C(=O)COC(=O)c1cccc(S(=O)(=O)N2CCOCC2)c1)C1CCS(=O)(=O)C1 (centres undefined)	i	-5.39*	i	i	nt	i
N#C/C(=C\c1ccc[nH]1)C(=O)NCC1CCCO1 (centres undefined)	i	i	7.83*	i	nt	i
COc1ccc(C(=O)COC(=O)c2cc(S(=O)(=O)NCc3ccccc3)ccc2O)cc1	26.5*	i	i	i	-0.0158	i
COc1ccccc1C(=O)COC(=O)Cn1[nH]c(=O)c2ccccc2c1=O	i	i	i	i	nt	i
S=C(N/N=C/c1ccccc1Cl)Nc1ccccc1	i	i	i	i	15.6*	i
O=C(NCCCNC(=O)c1ccc(Cl)cc1Cl)c1cnccn1	i	i	i	i	nt	i
CCSc1cc(N2CCCC2)nc(-c2ccccc2)n1	i	i	i	i	-0.109	i
CCCCCOc1ccc(NC(=O)C(=O)NCC2CCCN2CC)cc1 (centres undefined)	i	-6.99*	i	i	-0.286	i
O=C(/C=C/c1ccc(O)c(O)c1)NC(=O)c1ccccc1O	i	-7.75*	i	i	nt	i
O=C(Nc1cc(C(F)(F)F)cc(C(F)(F)F)c1)Nc1cnn(-c2ccc([N+](=O)[O-])cc2)c1C(F)(F)F	i	-6.96*	i	i	0.6	i
Oc1ccc(CCNc2ncnc3ccc(Cl)cc23)cc1	i	-5.57*	i	i	nt	i
O=c1c2ccccc2nc(/C=C/c2cccc([N+](=O)[O-])c2)n1CCCO	i	i	7.21*	i	-0.254	i
CC(C)(C)OC(=O)NCCCC1=CC2=CC(=O)C(C)(OC(=O)c3ccc(Cl)nc3)C(=O)C2=CO1 (centres undefined)	i	-5.01*	i	i	nt	i
CCCCn1c(N)c(N(CC(C)C)C(=O)COC(=O)Cc2cccc(OC)c2)c(=O)[nH]c1=O	i	i	i	i	nt	i
COc1cccc(C(=O)COc2ccc3c(C)c(Cc4ccccc4)c(=O)oc3c2)c1	i	i	i	i	1.37	i
COc1ccc2c(c1)C(c1ccc(C)o1)=NNC(c1ccccc1)=N2	i	-8.37*	i	i	nt	i
O=C1/C(=C/c2cccc(F)c2)SC(=S)N1NS(=O)(=O)c1ccccc1	i	i	i	i	nt	i
Cn1c(/C(C#N)=C(\O)CN2CCN(Cc3ccccc3)CC2)nc2ccccc21	i	i	i	i	-6.06*	i
CCOC(=O)c1c(NC(C)=O)sc2c(OCC(O)CN(CC)CC)c(Br)ccc12 (centres undefined)	i	i	i	i	0.429	-7.56*
